Experimental data from ChEMBL document CHEMBL1137646, “Intracellular metabolism and persistence of the anti-human immunodeficiency virus activity of 2',3'-didehydro-3'-deoxy-4'-ethynylthymidine, a novel thymidine analog” (Antimicrob Agents Chemother, 2007).
Active and inactive are the calls of the source. The rule behind the calls is not given here.

Tests used:
[1] = tested on: Human immunodeficiency virus 1; test: Antiviral activity against 0.1 MOI HIV1 3B in 24 hrs pretreated human TZM-b1 cells infected 0 hr post drug removal assessed as inhibition of viral replication at 5 uM measured 24 hrs postinfection by luciferase assay; type: functional; details: Human immunodeficiency virus 1, 3B
Summary of the method: (§1)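 TZM-bl cells were plated in phenol red-free RPMI 1640, allowed to adhere 15–18 h at 37°C, then exposed to a range of drug concentrations for 24 h. Medium was changed to remove extracellular drug, and cells were infected with HIV-1 IIIB (MOI 0.1) at 0, 24 or 48 h after removal. Luciferase was read 24 h post-infection with uninfected-cell background subtracted, in quintuple wells, and expressed relative to no-drug wells.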

[2] = tested on: Human immunodeficiency virus 1; test: Antiviral activity against 0.1 MOI HIV1 3B in 24 hrs pretreated human TZM-b1 cells infected 0 hr post drug removal assessed as inhibition of viral replication at 1 uM measured 24 hrs postinfection by luciferase assay; type: functional; details: Human immunodeficiency virus 1, 3B; summary of the method: as §1
CCRF-CEM [3] = test: Stability in human CEM cells assessed as intracellular radioactive triphosphate metabolite accumulation at 2 uM incubated for 24 hrs measured after 24 hrs of compound removal assessed per 10^6 cells; type: ADME, cell-based
Summary of the method: (§2)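 CEM cells were loaded with 2 µM [3H]analog (75 mCi/mmol) for 24 h, washed, and resuspended in drug-free medium. Intracellular metabolites were then measured by SAX-HPLC with radiometric detection at 0, 2, 4, 8, 12 and 24 h after removal. Values are pmol/10^6 cells, mean ± SD of three experiments.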

[4] = tested on: Human immunodeficiency virus 1; test: Antiviral activity against 0.1 MOI HIV1 3B in 24 hrs pretreated human TZM-b1 cells infected 0 hr post drug removal assessed as inhibition of viral replication at 6 uM measured 24 hrs postinfection by luciferase assay; type: functional; details: Human immunodeficiency virus 1, 3B; summary of the method: as §1
RKO [5] = test: Drug metabolism in doxycyclin-induced Tet-On gene expressing human RKO cells producing thymidylate kinase assessed as radioactive 2', 3'-didehydro-3'-deoxy-4'-ethynylthymidine diphosphate accumulation after 16 hrs assessed per 10^6 cells by HPLC analysis; type: ADME, cell-based
Summary of the method: (§3)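 TMPK Tet-On RKO cells were seeded at 5 x 10^5 per dish with doxycycline at 0, 50 or 3,000 ng/ml for 48 or 72 h, then pulsed for 16 h with 2 µM [5'-3H]4'-Ed4T (478 mCi/mmol). After a cold PBS wash containing 20 µM dipyridamole, cells were extracted with 15% TCA and neutralized with trioctylamine/trichlorotrifluoroethane. Metabolites were quantified by radio-HPLC as pmol/10^6 cells, n=3.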

CCRF-CEM [6] = test: Drug metabolism in human CEM cells assessed as radioactive 2', 3'-didehydro-3'-deoxy-4'-ethynylthymidine monophosphate accumulation after 12 hrs assessed per 10^6 cells; type: ADME, cell-based
Summary of the method: (§4)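 CEM cells (2 x 10^7/ml) in RPMI 1640 with 10% dialyzed FBS were incubated at 37°C with 2 µM [3H]analog (75 mCi/mmol) and harvested at 2, 4, 8, 12, 16 and 24 h. Cells were washed in ice-cold PBS with 20 µM dipyridamole and extracted with 15% TCA. Neutralized extracts were separated on a Partisil SAX column with an H2O to 300 mM potassium phosphate gradient and radiometric detection, reported as pmol/10^6 cells, mean ± SD of three experiments.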

CCRF-CEM [7] = test: Drug metabolism in human CEM cells assessed as radioactive 2', 3'-didehydro-3'-deoxy-4'-ethynylthymidine diphosphate accumulation after 12 hrs assessed per 10^6 cells; type: ADME, cell-based
Summary of the method: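 For the dose series, CEM cells took up [3H]4'-Ed4T at 0.2/0.25, 0.5, 1 and 2 µM (150 mCi/mmol) for 12 h. TCA extracts were neutralized and the mono-, di- and triphosphates resolved by SAX-HPLC with radioactivity detection. Values are pmol/10^6 cells, mean ± SD, three independent experiments.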

CCRF-CEM [8] = test: Stability in human CEM cells assessed as intracellular radioactive phosphorylated metabolite accumulation at 2 uM incubated for 24 hrs measured after 8 hrs of compound removal assessed per 10^6 cells; type: ADME, cell-based; summary of the method: as §2
[9] = tested on: Human immunodeficiency virus 1; test: Antiviral activity against 0.1 MOI HIV1 3B in 24 hrs pretreated human TZM-b1 cells infected 0 hr post drug removal assessed as inhibition of viral replication at 2 uM measured 24 hrs postinfection by luciferase assay; type: functional; details: Human immunodeficiency virus 1, 3B; summary of the method: as §1
CCRF-CEM [10] = test: Drug metabolism in human CEM cells assessed as radioactive stavudine diphosphate accumulation at 2 uM assessed per 10^6 cells; type: ADME, cell-based; details: TDE = time-dependent effect; summary of the method: as §4
[11] = tested on: Human immunodeficiency virus 1; test: Antiviral activity against 0.1 MOI HIV1 3B in 24 hrs pretreated human TZM-b1 cells infected 0 hr post drug removal assessed as inhibition of viral replication at 3 uM measured 24 hrs postinfection by luciferase assay; type: functional; details: Human immunodeficiency virus 1, 3B; summary of the method: as §1
CCRF-CEM [12] = test: Drug metabolism in human CEM cells assessed as radioactive stavudine monophosphate accumulation at 2 uM assessed per 10^6 cells; type: ADME, cell-based; details: TDE = time-dependent effect; summary of the method: as §4
RKO [13] = test: (§5) Drug metabolism in doxycyclin-induced Tet-On gene expressing human RKO cells producing thymidylate kinase assessed as increase in radioactive 2', 3'-didehydro-3'-deoxy-4'-ethynylthymidine triphosphate accumulation at 2 uM after 16 hrs assessed per 10^6 cells by HPLC analysis relative to control; type: ADME, cell-based; summary of the method: as §3
RKO [14] = test: as §5, with “3-phosphoglycerate” for “thymidylate”; type: ADME, cell-based
Summary of the method: (§6)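 Tet-On PGK RKO cells (5 x 10^5 per dish) were induced with doxycycline at 0, 50 or 100 ng/ml for 48 or 72 h, then given 2 µM [5'-3H]4'-Ed4T (478 mCi/mmol) for 16 h. Cells were washed in cold PBS with 20 µM dipyridamole and extracted with 15% TCA. Neutralized extracts went through SAX-HPLC with radiometric detection, expressed as pmol/10^6 cells, mean of three experiments.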

[15] = tested on: Human immunodeficiency virus 1; test: Antiviral activity against 0.1 MOI HIV1 3B in 24 hrs pretreated human TZM-b1 cells infected 24 hrs post drug removal assessed as inhibition of viral replication at 1 uM measured 24 hrs postinfection by luciferase assay; type: functional; details: Human immunodeficiency virus 1, 3B; summary of the method: as §1
CCRF-CEM [16] = test: Drug metabolism in human CEM cells assessed as radioactive zidovudine monophosphate accumulation at 2 uM assessed per 10^6 cells; type: ADME, cell-based; details: TDE = time-dependent effect; summary of the method: as §4
[17] = tested on: Human immunodeficiency virus 1; test: Antiviral activity against 0.1 MOI HIV1 3B infected in human TZM-b1 cells assessed as inhibition of viral replication at 6 uM after 24 hrs by luciferase assay; type: functional; details: Human immunodeficiency virus 1, 3B, TZM-b1, 24 h
Summary of the method: (§7)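 TZM-bl cells in phenol red-free RPMI 1640 were infected with HIV-1 IIIB (MOI 0.1) at the time of adding drug at various concentrations, and drug and virus stayed together for 24 h. Lysate luciferase was measured with uninfected background subtracted, in quintuple wells. Inhibition was the mean signal relative to drug-free infected cells.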

CCRF-CEM [18] = test: Drug metabolism in human CEM cells assessed as radioactive 2', 3'-didehydro-3'-deoxy-4'-ethynylthymidine triphosphate accumulation after 12 hrs assessed per 10^6 cells; type: ADME, cell-based; summary of the method: as §4
[19] = tested on: Human immunodeficiency virus 1; test: Antiviral activity against 0.1 MOI HIV1 3B infected in human TZM-b1 cells assessed as inhibition of viral replication after 24 hrs by luciferase assay; type: functional, organism-based; summary of the method: as §7
CCRF-CEM [20] = test: Drug metabolism in human CEM cells assessed as radioactive 2', 3'-didehydro-3'-deoxy-4'-ethynylthymidine triphosphate accumulation at 2 uM assessed per 10^6 cells; type: ADME, cell-based; details: TDE = time-dependent effect; summary of the method: as §4
RKO [21] = test: Drug metabolism in doxycyclin-induced Tet-On gene expressing human RKO cells producing 3-phosphoglycerate kinase assessed as radioactive 2', 3'-didehydro-3'-deoxy-4'-ethynylthymidine triphosphate accumulation after 16 hrs assessed per 10^6 cells by HPLC analysis; type: ADME, cell-based; summary of the method: as §6
[22] = tested on: Human immunodeficiency virus 1; test: Antiviral activity against 0.1 MOI HIV1 3B in 24 hrs pretreated human TZM-b1 cells infected 24 hrs post drug removal assessed as inhibition of viral replication at 1 to 6 uM measured 24 hrs postinfection by luciferase assay
CCRF-CEM [23] = test: Drug metabolism in human CEM cells assessed as radioactive 2', 3'-didehydro-3'-deoxy-4'-ethynylthymidine diphosphate accumulation at 2 uM assessed per 10^6 cells; type: ADME, cell-based; details: TDE = time-dependent effect; summary of the method: as §4
CCRF-CEM [24] = test: Drug metabolism in human CEM cells assessed as radioactive zidovudine triphosphate accumulation at 2 uM assessed per 10^6 cells; type: ADME, cell-based; details: TDE = time-dependent effect; summary of the method: as §4
CCRF-CEM [25] = test: Drug metabolism in human CEM cells assessed as radioactive zidovudine diphosphate accumulation at 2 uM assessed per 10^6 cells; type: ADME, cell-based; details: TDE = time-dependent effect; summary of the method: as §4
CCRF-CEM [26] = test: Drug metabolism in human CEM cells assessed as radioactive 2', 3'-didehydro-3'-deoxy-4'-ethynylthymidine monophosphate accumulation at 2 uM assessed per 10^6 cells; type: ADME, cell-based; details: TDE = time-dependent effect; summary of the method: as §4
[27] = tested on: Human immunodeficiency virus 1; test: Antiviral activity against 0.1 MOI HIV1 3B in 24 hrs pretreated human TZM-b1 cells infected 0 hr post drug removal assessed as inhibition of viral replication at 4 uM measured 24 hrs postinfection by luciferase assay; type: functional; details: Human immunodeficiency virus 1, 3B; summary of the method: as §1
CCRF-CEM [28] = test: Drug metabolism in human CEM cells assessed as radioactive stavudine triphosphate accumulation at 2 uM assessed per 10^6 cells; type: ADME, cell-based; details: TDE = time-dependent effect; summary of the method: as §4
RKO [29] = test: Drug metabolism in doxycyclin-induced Tet-On gene expressing human RKO cells producing thymidylate kinase assessed as increase in radioactive 2', 3'-didehydro-3'-deoxy-4'-ethynylthymidine diphosphate accumulation at 2 uM after 16 hrs assessed per 10^6 cells by HPLC analysis relative to control; type: ADME, cell-based; summary of the method: as §3
[30] = tested on: Human immunodeficiency virus 1; test: Antiviral activity against 0.1 MOI HIV1 3B infected in human TZM-b1 cells assessed as inhibition of viral replication at 2 uM after 24 hrs by luciferase assay; type: functional; details: Human immunodeficiency virus 1, 3B, TZM-b1, 24 h; summary of the method: as §7

For `C#C[C@@]1(CO)C=C[C@H](n2cc(C)c(=O)[nH]c2=O)O1` [CENSAVUDINE], the inhibition at 5 µM [1] was 50%, the inhibition at 1 µM [2] was 50% and the Stability (CCRF-CEM [3]) was 0.2 pmol. For the same molecule, the inhibition at 6 µM [4] was 50%, the Activity (RKO [5]) was “Dose-dependent effect” and the Activity (CCRF-CEM [6]) was “Dose-dependent effect”. The Activity (CCRF-CEM [7]) was “Dose-dependent effect”, the Stability (CCRF-CEM [8]) was 1.07 pmol and the inhibition at 2 µM [9] was 50%. For the same molecule, the Activity (CCRF-CEM [10]) was “tde”, the inhibition at 3 µM [11] was 50% and the Activity (CCRF-CEM [12]) was “tde”. The “fold change (FC)” value (RKO [13]) was 3, the “fold change (FC)” value (RKO [14]) was 2.3 and the inhibition at 1 µM [15] was > 50%. The Activity (CCRF-CEM [16]) was “tde”, the inhibition at 6 µM [17] was 50% and the Activity (CCRF-CEM [18]) was “Dose-dependent effect”. The inhibition [19] was “Dose-dependent effect”, the Activity (CCRF-CEM [20]) was “tde” and the Activity (RKO [21]) was “Dose-dependent effect”. The inhibition [22] was “Active”, the Activity (CCRF-CEM [23]) was “tde” and the Activity (CCRF-CEM [24]) was “tde”. For the same molecule, the Activity (CCRF-CEM [25]) was “tde”, the Activity (CCRF-CEM [26]) was “tde” and the inhibition at 4 µM [27] was 50%. The Activity (CCRF-CEM [28]) was “tde”, the “fold change (FC)” value (RKO [29]) was 3 and the inhibition at 2 µM [30] was 50%.
